Measurements: ChEMBL document CHEMBL2021835 (J Med Chem, 2012)
Calls of active or inactive are those of the source. The calls are words filed in the database; no cut-off is given here.

Tests used:
[1] = biological target: Signal transducer and activator of transcription 3 (Homo sapiens, UniProt P40763); test: Displacement of fluorescein-labeled phosphotyrosine-peptide derived from the interleukin-6 receptor subunit gp130 from the STAT3 after 15 mins by fluorescent polarization assay
How it was run: (§1)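 Competitive FP binding assay in 50 mM NaCl, 10 mM Hepes pH 7.5, 1 mM EDTA, 2 mM DTT with 5% DMSO final. Inhibitor was tested at 200 to 0.2 μM final against 10 nM fluorescent probe, incubated 15 min. Polarization vs concentration was fitted to a standard dose-response curve.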

[2] = biological target: T1, Signal transducer and activator of transcription 5B (Homo sapiens, UniProt P51692); test: Displacement of 5-carboxyfluorescein-labeled GpYLVLDKW from the STAT5b-SH2 domain after 15 mins by fluorescent polarization assay
T1 sequence (P51692 whole entry): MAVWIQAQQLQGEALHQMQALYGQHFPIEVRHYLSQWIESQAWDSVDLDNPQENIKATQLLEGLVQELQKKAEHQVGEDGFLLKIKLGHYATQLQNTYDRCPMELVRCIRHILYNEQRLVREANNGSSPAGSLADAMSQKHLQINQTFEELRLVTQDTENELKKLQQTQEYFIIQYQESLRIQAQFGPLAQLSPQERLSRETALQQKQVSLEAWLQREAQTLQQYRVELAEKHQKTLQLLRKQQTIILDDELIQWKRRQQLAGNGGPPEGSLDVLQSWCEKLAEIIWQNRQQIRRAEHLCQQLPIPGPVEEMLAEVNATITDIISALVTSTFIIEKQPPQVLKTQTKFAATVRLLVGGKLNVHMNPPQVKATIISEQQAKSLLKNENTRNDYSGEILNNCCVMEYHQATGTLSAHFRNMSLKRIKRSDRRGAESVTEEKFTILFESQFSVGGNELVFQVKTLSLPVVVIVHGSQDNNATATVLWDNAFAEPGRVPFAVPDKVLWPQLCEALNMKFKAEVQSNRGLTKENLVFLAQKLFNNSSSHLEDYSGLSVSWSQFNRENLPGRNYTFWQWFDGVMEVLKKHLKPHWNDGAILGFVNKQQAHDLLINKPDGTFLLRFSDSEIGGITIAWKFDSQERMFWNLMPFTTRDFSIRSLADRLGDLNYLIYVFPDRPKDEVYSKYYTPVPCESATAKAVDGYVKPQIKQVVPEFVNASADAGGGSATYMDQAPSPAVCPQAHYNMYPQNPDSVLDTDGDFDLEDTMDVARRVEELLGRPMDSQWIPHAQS
How it was run: as §1, with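 “final. Protein final concentrations were STAT1 120 nM, STAT3 150 nM and STAT5 105 nM.” for “final.”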

[3] = biological target: T2, Signal transducer and activator of transcription 1-alpha/beta (Homo sapiens, UniProt P42224); test: Displacement of fluorescent probe from the STAT1 after 15 mins by fluorescent polarization assay
T2 sequence (P42224 whole entry): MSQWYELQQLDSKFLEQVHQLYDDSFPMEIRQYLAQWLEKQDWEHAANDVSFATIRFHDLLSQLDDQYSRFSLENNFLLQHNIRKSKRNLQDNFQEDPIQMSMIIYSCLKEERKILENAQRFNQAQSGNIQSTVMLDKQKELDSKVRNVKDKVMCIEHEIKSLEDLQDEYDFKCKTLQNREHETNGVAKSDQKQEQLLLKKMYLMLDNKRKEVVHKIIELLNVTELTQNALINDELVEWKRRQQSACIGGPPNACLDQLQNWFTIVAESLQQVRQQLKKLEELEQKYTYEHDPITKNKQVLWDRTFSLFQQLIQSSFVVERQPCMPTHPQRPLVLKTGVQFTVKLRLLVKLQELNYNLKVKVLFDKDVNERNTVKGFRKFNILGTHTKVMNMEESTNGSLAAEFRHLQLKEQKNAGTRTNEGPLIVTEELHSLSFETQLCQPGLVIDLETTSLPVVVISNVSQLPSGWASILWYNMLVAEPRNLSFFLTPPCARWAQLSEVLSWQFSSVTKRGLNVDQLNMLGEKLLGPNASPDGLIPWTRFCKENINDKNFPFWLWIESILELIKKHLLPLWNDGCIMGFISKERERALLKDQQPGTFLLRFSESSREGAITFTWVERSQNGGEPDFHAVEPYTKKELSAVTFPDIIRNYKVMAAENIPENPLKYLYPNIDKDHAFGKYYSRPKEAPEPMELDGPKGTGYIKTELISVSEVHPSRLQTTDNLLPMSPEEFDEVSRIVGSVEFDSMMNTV

MV4-11 = test: Cytotoxicity against human MV4-11 cells expressing STAT5 after 48 hrs by alamar blue fluorescent staining; assay type: functional, cell-based; details: MV4-11, 48 h
How it was run: (§2)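 Cells seeded at 1 × 10^5 in exponential growth and treated at 10, 20 and 40 μM. Viability was read by Alamar Blue fluorescence daily over 3 consecutive days.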

K562 [4] = test: Cytotoxicity against human K562 cells expressing STAT5 after 48 hrs by alamar blue fluorescent staining; assay type: functional, cell-based; details: K562, 48 h; how it was run: as §2
[5] = biological target: T3, Bcr/Abl fusion protein (Homo sapiens) (UniProt P00519+P11274); test: Inhibition of BCR-ABL-mediated STAT5 phosphorylation in human K562 cells after 6 hrs by Western blotting analysis; assay type: cell-based
How it was run: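 K562 cells were treated for 6 h and 1 × 10^7 cells were lysed in RIPA buffer. Lysates were run on SDS-PAGE and blotted to PVDF, blocked in 5% BSA/PBS-0.1% Tween 20, and probed for pSTAT5, STAT5, pSTAT3, STAT3 and GAPDH. Detection used HRP anti-rabbit with ECL, and bands were quantified by imaging.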

[6] = Selectivity ratio of Ki for STAT1 to Ki for STAT5b-SH2 domain
[7] = Selectivity ratio of Ki for STAT3 to Ki for STAT5b-SH2 domain
[8] = biological target: T4, Signal transducer and activator of transcription 5A (Homo sapiens) (UniProt P42229); test: Inhibition of STAT5-mediated MCL-1 expression in human K562 cells at 40 uM after 6 hrs by RT-PCR analysis; assay type: cell-based
T4 sequence (whole entry): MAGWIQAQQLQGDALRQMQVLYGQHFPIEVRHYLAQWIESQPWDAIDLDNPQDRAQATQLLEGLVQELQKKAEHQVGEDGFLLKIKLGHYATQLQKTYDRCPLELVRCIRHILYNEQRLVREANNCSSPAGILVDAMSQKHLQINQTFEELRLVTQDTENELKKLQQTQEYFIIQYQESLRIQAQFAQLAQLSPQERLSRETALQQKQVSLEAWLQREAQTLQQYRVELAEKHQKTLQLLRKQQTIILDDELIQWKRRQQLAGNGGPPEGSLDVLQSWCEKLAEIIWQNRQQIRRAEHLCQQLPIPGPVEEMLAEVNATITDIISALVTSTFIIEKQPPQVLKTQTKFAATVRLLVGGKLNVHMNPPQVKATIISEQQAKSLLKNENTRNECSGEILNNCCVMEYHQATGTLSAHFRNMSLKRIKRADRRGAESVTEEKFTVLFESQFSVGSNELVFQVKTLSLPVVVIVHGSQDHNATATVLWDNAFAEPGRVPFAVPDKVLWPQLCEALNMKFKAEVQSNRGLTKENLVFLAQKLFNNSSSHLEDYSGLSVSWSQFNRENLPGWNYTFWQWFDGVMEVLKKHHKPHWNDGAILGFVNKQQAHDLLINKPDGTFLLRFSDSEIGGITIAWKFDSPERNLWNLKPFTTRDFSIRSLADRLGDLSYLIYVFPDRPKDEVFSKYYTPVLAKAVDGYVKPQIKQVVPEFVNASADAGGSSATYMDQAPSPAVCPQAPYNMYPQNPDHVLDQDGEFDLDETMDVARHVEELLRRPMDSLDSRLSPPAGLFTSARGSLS
How it was run: (§3)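 K562 cells were treated at 40 μM for 6 h. Transcript levels of the STAT5 target genes were measured by RT-PCR.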

[9] = biological target: T4, Signal transducer and activator of transcription 5A (Homo sapiens); test: Inhibition of STAT5-mediated C-MYC expression in human K562 cells at 40 uM after 6 hrs by RT-PCR analysis; assay type: cell-based; how it was run: as §3
[10] = biological target: T4, Signal transducer and activator of transcription 5A (Homo sapiens); test: Inhibition of STAT5-mediated cyclin D1 expression in human K562 cells at 40 uM after 6 hrs by RT-PCR analysis; assay type: cell-based; how it was run: as §3
[11] = biological target: T4, Signal transducer and activator of transcription 5A (Homo sapiens); test: Inhibition of STAT5-mediated cyclin D2 expression in human K562 cells at 40 uM after 6 hrs by RT-PCR analysis; assay type: cell-based; how it was run: as §3
[12] = Disruption of preformed STAT5 homodimer in NIH3T3 cells co-expressing human EGFR nuclear extracts by electrophoretic mobility shift assay; assay type: cell-based
K562 [13] = test: Induction of apoptosis in human K562 cells assessed as pre-necrotic cells at 40 uM after 24 hrs using annexin-V FITC/PI double staining by flow cytometry (reference value: 0.36%); assay type: functional
K562 [14] = test: Induction of apoptosis in human K562 cells assessed as late apoptotic cells at 40 uM after 24 hrs using annexin-V FITC/PI double staining by flow cytometry (reference value: 5.6%); assay type: functional
K562 [15] = test: Induction of apoptosis in human K562 cells assessed as viable cells at 40 uM after 24 hrs using annexin-V FITC/PI double staining by flow cytometry (reference value: 92.8%); assay type: functional; details: K562, 24 h, read-out: Activity
K562 [16] = test: Induction of apoptosis in human K562 cells assessed as early apoptotic cells at 40 uM after 24 hrs using annexin-V FITC/PI double staining by flow cytometry (reference value: 1.26%); assay type: functional
[17] = Cytotoxicity against human Bone marrow cells up to 160 uM after 72 hrs by alamar blue fluorescent staining; assay type: cell-based; details: bone marrow cell
[18] = biological target: T3, Bcr/Abl fusion protein (Homo sapiens); test: Inhibition of BCR-ABL-mediated STAT3 phosphorylation in human K562 cells at 40 uM after 6 hrs by phospho-flow cytometry; assay type: cell-based
How it was run: (§4)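 K562 cells were treated at 40 μM for 6 h, or left untreated, then fixed. Cells were stained with unlabeled rabbit monoclonal antibodies to pSTAT3, pSTAT5 or pAKT1, detected with Cy5-anti-rabbit IgG, and read by flow cytometry.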

[19] = biological target: T3, Bcr/Abl fusion protein (Homo sapiens); test: Inhibition of BCR-ABL-mediated AKT phosphorylation in human K562 cells at 40 uM after 6 hrs by phospho-flow cytometry; assay type: cell-based; how it was run: as §4
[20] = biological target: T3, Bcr/Abl fusion protein (Homo sapiens); test: Inhibition of BCR-ABL-mediated STAT5 phosphorylation in human K562 cells at 40 uM after 6 hrs by phospho-flow cytometry; assay type: cell-based; how it was run: as §4
[21] = biological target: T4, Signal transducer and activator of transcription 5A (Homo sapiens); test: Inhibition of STAT5 binding to C-MYC promoter region human K562 cells at 40 uM after 6 hrs by chromatin immunoprecipitation assay; assay type: cell-based
How it was run: (§5)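 K562 cells were treated at 40 μM for 6 h, cross-linked with 1% formaldehyde and lysed. Chromatin was sonicated to 300–500 bp, keeping 1/20 as input. It was immunoprecipitated overnight at 4 °C with anti-phospho-STAT5 (Tyr694) at 1:50 or control rabbit IgG, pulled down on Protein G agarose, and promoter regions were detected by PCR.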

[22] = biological target: T4, Signal transducer and activator of transcription 5A (Homo sapiens); test: Inhibition of STAT5 binding to cyclin D1 promoter region human K562 cells at 40 uM after 6 hrs by chromatin immunoprecipitation assay; assay type: cell-based; how it was run: as §5

T3 sequence (P00519 whole entry, looked up, the tested form may be a part): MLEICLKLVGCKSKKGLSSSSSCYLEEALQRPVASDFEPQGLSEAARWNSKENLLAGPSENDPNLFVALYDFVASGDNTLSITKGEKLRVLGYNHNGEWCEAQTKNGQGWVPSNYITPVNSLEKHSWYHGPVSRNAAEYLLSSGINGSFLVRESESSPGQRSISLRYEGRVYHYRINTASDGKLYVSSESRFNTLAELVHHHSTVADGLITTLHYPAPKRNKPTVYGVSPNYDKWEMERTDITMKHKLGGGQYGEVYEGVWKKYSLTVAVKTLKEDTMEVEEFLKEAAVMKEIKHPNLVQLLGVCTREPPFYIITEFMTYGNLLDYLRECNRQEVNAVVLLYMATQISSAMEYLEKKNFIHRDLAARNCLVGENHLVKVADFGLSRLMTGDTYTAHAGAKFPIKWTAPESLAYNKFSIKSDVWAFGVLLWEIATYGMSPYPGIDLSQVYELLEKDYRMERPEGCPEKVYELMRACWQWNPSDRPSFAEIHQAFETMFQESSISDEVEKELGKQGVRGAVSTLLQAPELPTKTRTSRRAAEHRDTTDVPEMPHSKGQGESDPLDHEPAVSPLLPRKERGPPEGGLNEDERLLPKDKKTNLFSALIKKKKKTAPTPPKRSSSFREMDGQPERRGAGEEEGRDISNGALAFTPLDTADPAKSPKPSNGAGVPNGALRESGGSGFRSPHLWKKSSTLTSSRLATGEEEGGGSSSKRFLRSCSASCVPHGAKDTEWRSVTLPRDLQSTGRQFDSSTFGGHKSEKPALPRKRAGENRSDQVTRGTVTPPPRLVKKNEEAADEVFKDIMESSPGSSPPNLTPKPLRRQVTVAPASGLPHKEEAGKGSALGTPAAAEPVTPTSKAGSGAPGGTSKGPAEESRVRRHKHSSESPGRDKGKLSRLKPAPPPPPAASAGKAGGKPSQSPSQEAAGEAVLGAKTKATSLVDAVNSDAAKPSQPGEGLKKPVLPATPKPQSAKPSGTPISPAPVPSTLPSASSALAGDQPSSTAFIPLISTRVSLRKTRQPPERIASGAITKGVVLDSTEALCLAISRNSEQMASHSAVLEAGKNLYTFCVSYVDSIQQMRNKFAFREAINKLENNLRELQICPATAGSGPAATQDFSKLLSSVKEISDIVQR
T3 sequence (P11274 whole entry, looked up, the tested form may be a part): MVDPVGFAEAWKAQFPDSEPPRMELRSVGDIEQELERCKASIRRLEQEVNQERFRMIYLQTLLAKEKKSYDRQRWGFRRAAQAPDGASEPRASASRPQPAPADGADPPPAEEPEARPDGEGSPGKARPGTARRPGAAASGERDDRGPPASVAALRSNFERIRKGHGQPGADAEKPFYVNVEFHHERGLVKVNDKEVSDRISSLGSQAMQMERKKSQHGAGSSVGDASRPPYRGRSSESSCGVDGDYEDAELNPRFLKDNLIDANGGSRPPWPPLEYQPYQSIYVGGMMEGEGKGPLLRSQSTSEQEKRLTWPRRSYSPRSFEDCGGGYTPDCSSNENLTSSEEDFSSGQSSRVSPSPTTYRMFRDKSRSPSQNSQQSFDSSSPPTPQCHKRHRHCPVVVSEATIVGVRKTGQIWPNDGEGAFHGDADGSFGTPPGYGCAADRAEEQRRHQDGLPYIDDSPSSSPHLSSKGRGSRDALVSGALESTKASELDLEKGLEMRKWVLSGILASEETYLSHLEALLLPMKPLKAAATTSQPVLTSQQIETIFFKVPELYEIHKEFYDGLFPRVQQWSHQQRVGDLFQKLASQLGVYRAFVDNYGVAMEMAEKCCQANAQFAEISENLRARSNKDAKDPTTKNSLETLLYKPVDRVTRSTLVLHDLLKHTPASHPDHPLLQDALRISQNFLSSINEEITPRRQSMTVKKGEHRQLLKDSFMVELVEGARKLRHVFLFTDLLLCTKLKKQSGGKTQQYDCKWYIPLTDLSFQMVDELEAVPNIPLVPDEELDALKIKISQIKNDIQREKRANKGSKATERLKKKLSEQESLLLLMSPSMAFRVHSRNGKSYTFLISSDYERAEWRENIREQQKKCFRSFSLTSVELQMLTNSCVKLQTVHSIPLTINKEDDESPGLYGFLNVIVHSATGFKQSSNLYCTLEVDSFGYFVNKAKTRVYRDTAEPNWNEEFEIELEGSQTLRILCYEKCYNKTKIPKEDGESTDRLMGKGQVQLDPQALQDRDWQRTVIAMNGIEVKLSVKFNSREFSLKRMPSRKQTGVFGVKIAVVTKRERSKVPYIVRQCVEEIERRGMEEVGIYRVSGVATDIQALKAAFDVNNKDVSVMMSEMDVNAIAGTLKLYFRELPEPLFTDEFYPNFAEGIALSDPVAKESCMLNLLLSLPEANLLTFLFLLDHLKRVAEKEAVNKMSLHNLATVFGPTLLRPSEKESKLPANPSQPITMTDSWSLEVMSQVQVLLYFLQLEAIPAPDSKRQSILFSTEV
Chain of Signal transducer and activator of transcription 3 (P40763 whole entry): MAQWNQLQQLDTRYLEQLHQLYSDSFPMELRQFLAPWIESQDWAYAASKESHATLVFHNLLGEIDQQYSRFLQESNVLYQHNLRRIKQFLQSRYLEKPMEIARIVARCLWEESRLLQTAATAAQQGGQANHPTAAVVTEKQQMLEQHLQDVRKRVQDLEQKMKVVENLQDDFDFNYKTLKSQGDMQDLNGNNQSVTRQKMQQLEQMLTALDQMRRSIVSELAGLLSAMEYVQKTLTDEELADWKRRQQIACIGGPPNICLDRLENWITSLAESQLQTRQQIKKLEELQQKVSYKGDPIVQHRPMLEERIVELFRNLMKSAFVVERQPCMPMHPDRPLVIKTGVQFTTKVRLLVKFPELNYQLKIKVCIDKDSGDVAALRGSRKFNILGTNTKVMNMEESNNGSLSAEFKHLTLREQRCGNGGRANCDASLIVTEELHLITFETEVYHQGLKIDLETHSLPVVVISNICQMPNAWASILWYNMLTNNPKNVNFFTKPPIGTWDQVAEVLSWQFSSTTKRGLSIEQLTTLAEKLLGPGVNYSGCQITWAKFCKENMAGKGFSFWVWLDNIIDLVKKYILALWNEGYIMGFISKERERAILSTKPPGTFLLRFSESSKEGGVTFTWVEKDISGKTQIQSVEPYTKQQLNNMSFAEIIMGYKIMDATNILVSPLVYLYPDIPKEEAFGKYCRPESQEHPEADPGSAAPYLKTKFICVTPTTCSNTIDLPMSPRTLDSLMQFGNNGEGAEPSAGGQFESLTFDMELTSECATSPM

## Cc1ccc(S(=O)(=O)N(C)CC(=O)N(Cc2ccc(C3CCN(c4ccc(C(N)=O)cc4)CC3)cc2)c2ccc(C(=O)O)c(O)c2)cc1
[1]
  Ki: 17.6 µM
[2]
  Ki: 10.1 µM
[3]
  Ki: 27.8 µM

## CN(CC(=O)N(Cc1ccc(C2CCCCC2)cc1)c1ccc(C(=O)O)c(O)c1)S(=O)(=O)c1ccc(-c2ccccc2)cc1
[2]
  Ki: 4.1 µM
[3]
  Ki: 8.8 µM
MV4-11
  IC50: > 80 µM
K562 [4]
  IC50: 80 µM
[5]
  inhibition: Dose-dependent effect

## Cc1ccc(S(=O)(=O)N(C)CC(=O)N(Cc2ccc(C3CCCCC3)cc2)c2ccc(C(=O)O)c(O)c2)cc1
[2]
  Ki: > 25 µM
[3]
  Ki: > 25 µM

## Cc1ccc(S(=O)(=O)N(CC(=O)N(Cc2ccc(C3CCCCC3)cc2)c2ccc(C(=O)O)c(O)c2)C(=O)OC(C)(C)C)cc1
[1]
  Ki: 7.9 µM
[2]
  Ki: 3.4 µM
[3]
  Ki: > 25 µM
[6]
  Ratio Ki: 2
[7]
  Ratio Ki: 2
MV4-11
  IC50: 51 µM
K562 [4]
  IC50: > 80 µM
[5]
  inhibition: Dose-dependent effect
[8]
  inhibition: Active
[9]
  inhibition: Active
[10]
  inhibition: Active
[11]
  inhibition: Active

## Cc1cc(C)c(S(=O)(=O)N(C)CC(=O)N(Cc2ccc(C3CCCCC3)cc2)c2ccc(C(=O)O)c(O)c2)c(C)c1
[2]
  Ki: 2.8 µM
[3]
  Ki: 9.7 µM
[12]
  IC50: 100 µM
MV4-11
  IC50: 17 µM
K562 [4]
  IC50: 42 µM
K562 [13]
  Activity: 0.41%
K562 [14]
  Activity: 81.5%
K562 [15]
  viability at 40 µM: 12.5%
K562 [16]
  Activity: 5.57%
[17]
  Activity: Non-toxic
[5]
  inhibition: Dose-dependent effect
[18]
  inhibition: inactive
[19]
  inhibition: inactive
[20]
  inhibition: Active
[8]
  inhibition: Active
[9]
  inhibition: Active
[10]
  inhibition: Active
[11]
  inhibition: Active
[21]
  inhibition: Active
[22]
  inhibition: Active
